Consider six molecules from ChEMBL document CHEMBL1641402, “Use of experimental design for the optimization of the production of new secondary metabolites by two Penicillium species” (J Nat Prod, 2010).

Calls of active or inactive are those of the source. No cut-off for these calls is given here. Some results are limits rather than exact numbers.

One assay has as its system Staphylococcus aureus. Kind of assay: Antimicrobial activity against Staphylococcus aureus after 24 hrs by broth micro dilution method. The assay is classed as functional. The method, boiled down: (§1)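 Broth microdilution per NCCLS guidelines: 2-fold serial dilutions in RPMI-1640 buffered to pH 7.5 with 0.165 M MOPS, final 0.5–128 µg/mL. Inocula from 24 h tryptic soy agar cultures at 37 °C, final 10^3/10^4 cells per mL. Kanamycin and polymyxin B as controls. Incubated 24 h at 37 °C, OD 600 nm; MIC is lowest concentration giving complete (90%) growth inhibition.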

Another assay concerns Escherichia coli. As to the kind of experiment: Antimicrobial activity against Escherichia coli after 24 hrs by broth micro dilution method. The assay is classed as functional. In a few lines: as §1
The next assay concerns HTB-129. Kind of assay: (§2) Cytotoxicity against human HTB-129 cells after 72 hrs by MTT assay. The assay is classed as functional, cell-based. In a few lines: (§3)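 HTB-129 breast carcinoma cells kept in Leibovitz's L-15 with 2 mM L-glutamine, insulin 0.01 mg/mL, 10% FBS, penicillin/streptomycin, 37 °C in air. Seeded at 1 × 10^5 cells/mL, 24 h before dosing. Compounds in DMSO, serially diluted in medium from 200 to 1.76 µg/mL. Exposure 72 h, then MTT 3 h, DMSO solubilization, read at 570 nm. Viability as percent of untreated controls; IC50 fitted.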
In general terms: Formazan colour is commonly taken as a measure of viable cells.

Another assay concerns Pseudomonas aeruginosa. As to the kind of experiment: Antimicrobial activity against Pseudomonas aeruginosa after 24 hrs by broth micro dilution method. The assay is classed as functional. The method, boiled down:
as §1

Assay [1] deals with Mycobacterium tuberculosis. As to the kind of experiment: Antimycobacterial activity against Mycobacterium tuberculosis H37Rv. The assay is classed as functional, organism-based.
Assay [2] in a line: as §2. The assay is classed as functional, cell-based. Particulars: HTB-129, 72 h. The method, boiled down: as §3
Assay [3] deals with Candida albicans. Kind of assay: Antimicrobial activity against Candida albicans at 40 ug/disk. The assay is classed as functional, organism-based.
Assay [4] relates to Candida albicans. Kind of assay: Antimicrobial activity against Candida albicans at 8 ug/disk. The assay is classed as functional. As to conditions: read-out: IZ.

As to `COc1ccc2c3c1C(=O)CC(C)(C)N3C(=O)[C@@]21C[C@]2([N+](=O)[O-])CN3CCC[C@@H]3C[C@H]2C1(C)C`, the inhibition entry (in the assay on Staphylococcus aureus; in the assay on Escherichia coli; in the assay on HTB-129; with Pseudomonas aeruginosa; in assay [1]) was “inactive” in each case.
On to `COc1ccc2c3c1C(=O)CC(C)(C)N3C(=O)[C@@]21C[C@@]2([N+](=O)[O-])CN3CCC[C@@H]3C[C@H]2C1(C)C`, for which the inhibition entry (with Staphylococcus aureus; with Escherichia coli; in the assay with HTB-129; with Pseudomonas aeruginosa; in assay [1]) was “inactive” throughout.
Broadly, the MIC is the lowest concentration found to suppress growth. By IC50 is commonly meant the concentration that gives 50% inhibition. A lower IC50 goes with higher potency. Take `CC1(C)CC(=O)c2c(ccc3c2NC(=O)[C@]32C[C@@]3([N+](=O)[O-])CN4CCC[C@@H]4C[C@@H]3C2(C)C)O1.O=C(O)C(F)(F)F` [CITRINALINE B]: the MIC against Staphylococcus aureus, in the assay on Escherichia coli and against Pseudomonas aeruginosa was over 32 µg/mL throughout. The IC50 in assay [2] is 194 µM. The inhibition entry with Candida albicans [3] is “inactive”.
For the molecule `C=CC(C)(C)[C@]12C=C(OC)C(=O)N3/C(=C/c4c[nH]cn4)C(=O)N[C@@]31N(OC)c1ccccc12`, the inhibition result in assay [1] was “inactive”.
On to `CC1(C)CC(=O)c2c(ccc3c2NC(=O)[C@]32C[C@@]3([N+](=O)[O-])CN4CCC[C@H]4C[C@@H]3C2(C)C)O1.O=C(O)C(F)(F)F` [CITRINALIN A], for which the MIC in the assay with Staphylococcus aureus, against Escherichia coli and with Pseudomonas aeruginosa was over 32 µg/mL in each case. In assay [2], this molecule displayed an IC50 of 174 µM. Besides, the inhibition entry in the assay with Candida albicans [3] is “inactive”.
Turning to `C[C@@H]1[C@H](O)[C@@H](C)/C=C/C=C/C=C/C=C/C=C/C=C/C=C/[C@H](O[C@@H]2O[C@H](C)[C@@H](O)[C@H](N)[C@@H]2O)C[C@@H]2O[C@](O)(C[C@@H](O)C[C@@H](O)[C@H](O)CC[C@@H](O)C[C@@H](O)CC(=O)O[C@H]1C)C[C@H](O)[C@H]2C(=O)O` [AMPHOTERICIN B], in the assay on Candida albicans [4], the zone of inhibition at 8 µg/disc is 20 mm.
